pIC50: −log10 of the molar value.
Legend:
HeLa [1] = assay: Antiproliferative activity against HeLa cells in dark; format: functional, cell-based; conditions: Homo sapiens
In short: (§1)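 HeLa cells (10^5 per well) were grown in F-12 with 10% heat-inactivated FCS at 37 °C in 5% CO2. After 24 h, medium was swapped for phenol-red-free DMEM with compound. For UVA, cells were irradiated after 1 h at 0.789 J cm-2 (365 nm), then the drug medium was replaced with complete F-12 for 24 h. In the dark arm, cells stayed 24 h with compound in complete F-12. IC50 is the concentration giving 50% fewer cells than control.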

HL-60 [2] = assay: Antiproliferative activity against HL60 cells in presence of 0.789 J/cm2 UVA light; format: functional, cell-based; conditions: Homo sapiens, HL-60, light or radiation study
In short: (§2)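 HL-60 cells (10^5 per well) were grown in RPMI 1640 with 15% heat-inactivated FCS and antibiotics at 37 °C in 5% CO2. After 24 h, compound was added in complete medium. For the irradiated arm, cells were kept 1 h in the dark, then given 0.789 J cm-2 UVA (365 nm lamps). Cells were incubated a further 24 h and viability read by trypan blue. IC50 is the concentration giving 50% fewer cells than control.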

HL-60 [3] = assay: Antiproliferative activity against HL60 cells in dark; format: functional, cell-based; conditions: Homo sapiens; in short: as §2
HeLa [4] = assay: Antiproliferative activity against HeLa cells in presence of 0.789 J/cm2 UVA light; format: functional, cell-based; conditions: Homo sapiens, light or radiation study; in short: as §1
Cavia porcellus [5] = organism: Cavia porcellus; assay: Phototoxicity in albino Dunkin-Hartley guinea pig skin assessed as formation of erythema at 0.14 umol/cm2; format: organism-based, Zone of skin; conditions: in vivo, topical_or_ocular
In short: (§3)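 Depilated albino outbred Dunkin-Hartley guinea pigs received the compound as an ethanol solution applied topically to the skin. Animals were kept 45 min in the dark, then the treated skin was irradiated with 20 kJ m-2 UVA. Erythema was scored after 48 h.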

Cavia porcellus [6] = assay: Phototoxicity in albino Dunkin-Hartley guinea pig skin assessed as formation of erythema with edema at 0.046 umol/cm2; format: organism-based, Zone of skin; conditions: in vivo, topical_or_ocular; in short: as §3
Cavia porcellus [7] = organism: Cavia porcellus; assay: Phototoxicity in albino Dunkin-Hartley guinea pig skin assessed as formation of erythema at […]; format: organism-based, Zone of skin; conditions: in vivo, topical_or_ocular; in short: as §3
[8] = target: DNA topoisomerase II (Homo sapiens) (UniProt P11388+Q02880); assay: Inhibition of topoisomerase 2 by ATP-dependent decatenation of kinetoplast DNA; format: protein assay
In short: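 Human topoisomerase II (1 U) was incubated with 0.15 µg kinetoplast DNA and compound (1, 2, 4, 8 µM) in 20 µL for 1 h at 37 °C. The reaction was stopped with stop buffer plus proteinase K 50 µg/mL for 30 min at 37 °C. Decatenation was read on a 1% agarose gel with ethidium bromide 0.5 µg/mL in TAE, pH 8.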

Question: How did the pIC50 (HeLa [1]) turn out when `Cc1cc(=O)oc2cc(OCCCN(C)C)c3c4c(oc3c12)CCCC4` was run?
Answer: Its pIC50 is < 4.70.

Question: What about the pIC50 (HL-60 [2]) of the same molecule?
Answer: The pIC50 was 6.21.

Question: What about the pIC50 (HL-60 [3]) of the same molecule?
Answer: Its pIC50 is 5.10.

Question: And the pIC50 (HeLa [4])?
Answer: Its pIC50 is 6.40.

Question: What about the Activity (Cavia porcellus [5]) of the same molecule?
Answer: The Activity was “Not Active”.

Question: How did the pIC50 (HeLa [1]) turn out when `Cc1cc(=O)oc2cc(O)c3c4c(oc3c12)CCCC4` was run?
Answer: The pIC50 was < 4.70.

Question: What about the pIC50 (HL-60 [2]) of the same molecule?
Answer: Its pIC50 is < 4.70.

Question: What about the pIC50 (HL-60 [3]) of the same molecule?
Answer: Its pIC50 is < 4.70.

Question: What about the pIC50 (HeLa [4]) of the same molecule?
Answer: Its pIC50 is < 4.70.

Question: And the Activity (Cavia porcellus [5])?
Answer: Its Activity is “Not Active”.

Question: `COc1cc2oc(=O)cc(C)c2c2oc3ccccc3c12` was tested. Which pIC50 (HeLa [1]) did it give?
Answer: The pIC50 was < 4.70.

Question: And the pIC50 (HL-60 [2])?
Answer: The pIC50 was < 4.70.

Question: What about the pIC50 (HL-60 [3]) of the same molecule?
Answer: The pIC50 was < 4.70.

Question: What about the pIC50 (HeLa [4]) of the same molecule?
Answer: The pIC50 was < 4.70.

Question: And the Activity (Cavia porcellus [5])?
Answer: The Activity was “Not Active”.

Question: `Cc1cc(=O)oc2cc(O)c3c4ccccc4oc3c12` was tested. Which pIC50 (HeLa [1]) did it give?
Answer: Its pIC50 is < 4.70.

Question: What about the pIC50 (HL-60 [2]) of the same molecule?
Answer: Its pIC50 is < 4.70.

Question: And the pIC50 (HL-60 [3])?
Answer: Its pIC50 is < 4.70.

Question: What about the pIC50 (HeLa [4]) of the same molecule?
Answer: The pIC50 was < 4.70.

Question: What about the Activity (Cavia porcellus [5]) of the same molecule?
Answer: Its Activity is “Not Active”.

Question: `COc1cc2oc(=O)cc(C)c2c2oc3c(c12)CCCC3` was tested. Which pIC50 (HeLa [1]) did it give?
Answer: The pIC50 was < 4.70.

Question: What about the pIC50 (HL-60 [2]) of the same molecule?
Answer: Its pIC50 is < 4.70.

Question: And the pIC50 (HL-60 [3])?
Answer: Its pIC50 is < 4.70.

Question: What about the pIC50 (HeLa [4]) of the same molecule?
Answer: The pIC50 was < 4.70.

Question: What about the Activity (Cavia porcellus [5]) of the same molecule?
Answer: Its Activity is “Not Active”.

Question: With `COc1c2occc2cc2ccc(=O)oc12` [METHOXSALEN] as the molecule, how does the pIC50 (HeLa [1]) read?
Answer: The pIC50 was < 4.70.

Question: And the Activity (Cavia porcellus [6])?
Answer: The Activity was “Active”.

Question: And the pIC50 (HL-60 [3])?
Answer: The pIC50 was < 4.70.

Question: Which results are given for `Cc1cc(=O)oc2cc(OCCCN(C)C)c3c4ccccc4oc3c12`?
Answer: Activity (Cavia porcellus [7]): Not Active; pIC50 (HeLa [1]): 5.46; Activity (Cavia porcellus [6]): Active; inhibition [8]: Dose-dependent effect; pIC50 (HL-60 [2]): 7.98; pIC50 (HL-60 [3]): 6.32; pIC50 (HeLa [4]): 8.37

From ChEMBL document CHEMBL1138081, “New furan side tetracyclic allopsoralen derivatives: synthesis and photobiological evaluation” (J Med Chem, 2006)
